ChEMBL document CHEMBL6078712, “Triterpenoid phthalimides as selective anti-cancer agents targeting mitochondrial apoptosis” (Eur J Med Chem, 2025)
The source made the active and inactive calls. The calls are words filed in the database; no cut-off is given here.

Columns and labels:
[1] = Stability in human plasma assessed as compound remaining at 2 uM incubated for 120 mins by RF-MS analysis; type: ADME, cell-free; conditions: read-out: Stability
Method in brief: (§1)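 Human plasma stability, plasma protein binding and liver microsome stability, each run in triplicate. Error deviations below 10 %.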

[2] = Metabolic stability in human liver microsomes assessed as parent compound remaining at 2 uM incubated for 15 mins in presence of NADPH by RF-MS analysis; type: ADME, Microsome; conditions: read-out: Stability; method in brief: as §1
CCRF-CEM [3] = assay: Induction of cell cycle arrest in human CCRF-CEM cells assessed as downregulation of Cyclin D expression at 1 to 5 times IC50 incubated for 24 hrs by Western blotting analysis; type: functional, cell-based
Method in brief: (§2)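 30 µg protein per lane on SDS-PAGE, transferred to nitrocellulose, blocked in 5 % BSA/TBS-Tween. Primary antibodies overnight at 4 °C (Akt, P-Akt Ser473, STAT-3, caspase-3, PARP, cyclin D, cyclin A, Bcl-xL, Bak, Bid, Bim), then HRP secondary and ECL detection. GAPDH as loading control.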

K562 = assay: Cytotoxicity against human K562 cells assessed as inhibition of cell growth incubated for 72 hrs by MTS assay; type: functional, cell-based; conditions: K562, 72 h
Method in brief: (§3)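 MTS assay on eight human cancer lines and two non-tumour fibroblast lines. IC50 is the concentration that inhibits cell growth by 50 %. SD typically up to 15 % of the mean.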

CCRF-CEM [4] = assay: Induction of apoptosis in human CCRF-CEM cells assessed as late apoptotic cells at 5 times IC50 incubated for 24 hrs by Annexin V-FITC and PI staining based flow cytometric analysis (reference value: 0.4 %); type: functional
Method in brief: (§4)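 Washed in Ca2+-containing binding buffer, then stained 15 min at room temperature in the dark with Annexin V-FITC and propidium iodide (PI at half the kit-recommended level). Read at once by flow cytometry with a 488 nm laser, ≥10,000 cells. Debris excluded; quadrants viable, early apoptotic, late apoptotic/necrotic, necrotic. Three independent experiments.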

HCT-116 = assay: Cytotoxicity against human HCT-116 cells assessed as inhibition of cell growth incubated for 72 hrs by MTS assay; type: functional, cell-based; conditions: HCT-116, 72 h; method in brief: as §3
CCRF-CEM [5] = assay: Induction of cell cycle arrest in human CCRF-CEM cells assessed as downregulation of AKT phosphorylation at 5 times IC50 incubated for 24 hrs by Western blotting analysis; type: functional, cell-based; method in brief: as §2
CCRF-CEM [6] = assay: Induction of apoptosis in human CCRF-CEM cells assessed as upregulation of BIM expression at 1 to 5 times IC50 incubated for 24 hrs by Western blotting analysis; type: functional, cell-based; method in brief: as §2
[7] = Stability in human plasma assessed as compound remaining at 2 uM incubated for 60 mins by RF-MS analysis; type: ADME, cell-free; conditions: read-out: Stability; method in brief: as §1
HCT 116 TP53(-/-) = assay: Cytotoxicity against human HCT116-p53-null cells assessed as inhibition of cell growth incubated for 72 hrs by MTS assay; type: functional, cell-based; method in brief: as §3
CCRF-CEM [8] = assay: Induction of cell cycle arrest in human CCRF-CEM cells assessed as downregulation of AKT phosphorylation at 1 times IC50 incubated for 24 hrs by Western blotting analysis; type: functional, cell-based; method in brief: as §2
CCRF-CEM [9] = assay: Cytotoxicity against human CCRF-CEM cells assessed as inhibition of cell growth incubated for 72 hrs by MTS assay; type: functional, cell-based; method in brief: as §3
CCRF-CEM [10] = assay: Induction of apoptosis in human CCRF-CEM cells assessed as late apoptotic cells at 1 times IC50 incubated for 24 hrs by Annexin V-FITC and PI staining based flow cytometric analysis (reference value: 0.4 %); type: functional; method in brief: as §4
U2OS = assay: Cytotoxicity against human U2OS cells assessed as inhibition of cell growth incubated for 72 hrs by MTS assay; type: functional, cell-based; method in brief: as §3
[11] = Cytotoxicity against human MRC5 cells assessed as inhibition of cell growth incubated for 72 hrs by MTS assay; type: toxicity, cell-based; method in brief: as §3
[12] = Metabolic stability in human liver microsomes assessed as parent compound remaining at 2 uM incubated for 30 mins in presence of NADPH by RF-MS analysis; type: ADME, Microsome; conditions: read-out: Stability; method in brief: as §1
CCRF-CEM [13] = assay: Inhibition of DNA synthesis in human CCRF-CEM cells at 1 times IC50 incubated for 24 hrs by BrdU incorporation based flow cytometry; type: functional
Method in brief: (§5)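 Fixed in ice-cold 70 % ethanol, DNA denatured in 2 M HCl for 30 min, neutralised with borax. Stained with anti-BrdU plus FITC secondary, then PI/RNase A for 1 h. Flow cytometry; % BrdU-positive cells.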

CCRF-CEM [14] = assay: Inhibition of RNA synthesis in human CCRF-CEM cells at 1 times IC50 incubated for 24 hrs by BrU incorporation based flow cytometry; type: functional
Method in brief: (§6)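 Fixed in 1 % paraformaldehyde/0.05 % NP-40 (15 min at room temperature, then 4 °C overnight). Stained with cross-reacting anti-BrdU plus FITC secondary (45 min each), then PI/RNase A. Flow cytometry; % BrU-positive cells.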

A549 = assay: Cytotoxicity against human A549 cells assessed as inhibition of cell growth incubated for 72 hrs by MTS assay; type: functional, cell-based; conditions: A549, 72 h; method in brief: as §3
CCRF-CEM [15] = assay: Inhibition of RNA synthesis in human CCRF-CEM cells at 5 times IC50 incubated for 24 hrs by BrU incorporation based flow cytometry; type: functional; method in brief: as §6
[16] = Cytotoxicity against human K562-Tax cells assessed as inhibition of cell growth incubated for 72 hrs by MTS assay; type: functional, cell-based; method in brief: as §3
CCRF-CEM [17] = assay: Induction of apoptosis in human CCRF-CEM cells assessed as early apoptotic cells at 1 times IC50 incubated for 24 hrs by Annexin V-FITC and PI staining based flow cytometric analysis (reference value: 2.1 %); type: functional; method in brief: as §4
CEM-DNR = assay: Cytotoxicity against human CEM-DNR cells assessed as inhibition of cell growth incubated for 72 hrs by MTS assay; type: functional, cell-based; method in brief: as §3
CCRF-CEM [18] = assay: Induction of apoptosis in human CCRF-CEM cells assessed as necrotic cells at 5 times IC50 incubated for 24 hrs by Annexin V-FITC and PI staining based flow cytometric analysis (reference value: 0.4 %); type: functional; method in brief: as §4
CCRF-CEM [19] = assay: Induction of apoptosis in human CCRF-CEM cells assessed as early apoptotic cells at 5 times IC50 incubated for 24 hrs by Annexin V-FITC and PI staining based flow cytometric analysis (reference value: 2.1 %); type: functional; method in brief: as §4
CCRF-CEM [20] = assay: Induction of cell cycle arrest in human CCRF-CEM cells assessed as downregulation of total STAT3 expression at 1 to 5 times IC50 incubated for 24 hrs by Western blotting analysis; type: functional, cell-based; method in brief: as §2
CCRF-CEM [21] = assay: Induction of apoptosis in human CCRF-CEM cells assessed as upregulation of BID expression at 1 to 5 times IC50 incubated for 24 hrs by Western blotting analysis; type: functional, cell-based; method in brief: as §2
[22] = Cytotoxicity against human BJ cells assessed as inhibition of cell growth incubated for 72 hrs by MTS assay; type: toxicity, cell-based; method in brief: as §3
[23] = Metabolic stability in human liver microsomes assessed as parent compound remaining at 2 uM incubated for 60 mins in presence of NADPH by RF-MS analysis; type: ADME, Microsome; conditions: read-out: Stability; method in brief: as §1
[24] = Stability in human plasma assessed as compound remaining at 2 uM incubated for 15 mins by RF-MS analysis; type: ADME, cell-free; conditions: read-out: Stability; method in brief: as §1
CCRF-CEM [25] = assay: Induction of apoptosis in human CCRF-CEM cells assessed as viable cells at 1 times IC50 incubated for 24 hrs by Annexin V-FITC and PI staining based flow cytometric analysis (reference value: 97.4 %); type: functional; method in brief: as §4
CCRF-CEM [26] = assay: Induction of apoptosis in human CCRF-CEM cells assessed as necrotic cells at 1 times IC50 incubated for 24 hrs by Annexin V-FITC and PI staining based flow cytometric analysis (reference value: 0.4 %); type: functional; method in brief: as §4
Mitochondrial membrane = assay: Induction of mitochondrial membrane potential depolarization in human CCRF-CEM cells assessed as fold increase in fluorescence intensity incubated for 24 hrs by JC-1 staining based flow cytometry; type: cell membranes
[27] = Stability in human plasma assessed as compound remaining at 2 uM incubated for 30 mins by RF-MS analysis; type: ADME, cell-free; conditions: read-out: Stability; method in brief: as §1
CCRF-CEM [28] = assay: Induction of cell cycle arrest in human CCRF-CEM cells assessed as downregulation of Cyclin A expression at 5 times IC50 incubated for 24 hrs by Western blotting analysis; type: functional, cell-based; method in brief: as §2
CCRF-CEM [29] = assay: Induction of apoptosis in human CCRF-CEM cells assessed as viable cells at 5 times IC50 incubated for 24 hrs by Annexin V-FITC and PI staining based flow cytometric analysis (reference value: 97.4 %); type: functional; method in brief: as §4
CCRF-CEM [30] = assay: Induction of cell cycle arrest in human CCRF-CEM cells assessed as increase in accumulation of G0/G1 phase at 1 times IC50 incubated for 24 hrs by RNase/PI staining based flow cytometry; type: functional
Method in brief: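 Propidium iodide staining and flow cytometry with a 488 nm laser, ≥10,000 intact cells. Phase proportions compared with untreated cells; SEM of three independent experiments.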

CCRF-CEM [31] = assay: Inhibition of DNA synthesis in human CCRF-CEM cells at 5 times IC50 incubated for 24 hrs by BrdU incorporation based flow cytometry; type: functional; method in brief: as §5
CCRF-CEM [32] = assay: Induction of apoptosis in human CCRF-CEM cells assessed as downregulation of caspase-3 expression at 5 times IC50 incubated for 24 hrs by Western blotting analysis; type: functional, cell-based; method in brief: as §2
[33] = Plasma protein binding in human assessed as fraction bound at 10 uM incubated for 4 hrs by rapid equilibrium dialysis based RF-MS analysis; type: ADME, cell-free; conditions: read-out: PPB (converted); method in brief: as §1

## CC(=O)O[C@H]1CC[C@]2(C)[C@H]3CC[C@@H]4[C@H]5[C@H](c6cc7c(c(-c8ccccc8)c6)C(=O)N(c6nccs6)C7=O)CC[C@]5(C(=O)O)CC[C@@]4(C)[C@]3(C)CC[C@H]2C1(C)C
[1]
  remaining at 2 h, 2 µM: 85%
[2]
  remaining at 0.25 h, 2 µM: 103%
CCRF-CEM [3]
  Activity: Active
K562
  IC50: 21.4 µM
CCRF-CEM [4]
  Activity: 3.2%
HCT-116
  IC50: 13.1 µM
CCRF-CEM [5]
  Activity: Active
CCRF-CEM [6]
  Activity: Active
[7]
  remaining at 1 h, 2 µM: 96%
HCT 116 TP53(-/-)
  IC50: 18.6 µM
CCRF-CEM [8]
  Activity: Active
CCRF-CEM [9]
  IC50: 2.52 µM
CCRF-CEM [10]
  Activity: 2.6%
U2OS
  IC50: 16.8 µM
[11]
  IC50 at 72 h: 27.8 µM
[12]
  remaining at 0.5 h, 2 µM: 104%
CCRF-CEM [13]
  inhibition (INH): 37.2%
CCRF-CEM [14]
  inhibition (INH): 28%
A549
  IC50: 20.8 µM
CCRF-CEM [15]
  inhibition (INH): 36.1%
[16]
  IC50: 24.5 µM
CCRF-CEM [17]
  Activity: 5.1%
CEM-DNR
  IC50: 30.5 µM
CCRF-CEM [18]
  Activity: 0%
CCRF-CEM [19]
  Activity: 6%
CCRF-CEM [20]
  Activity: Active
CCRF-CEM [21]
  Activity: Active
[22]
  IC50 at 72 h: 31.7 µM
[23]
  remaining at 1 h, 2 µM: 98%
[24]
  remaining at 0.25 h, 2 µM: 98%
CCRF-CEM [25]
  Activity: 92.3%
CCRF-CEM [26]
  Activity: 0%
Mitochondrial membrane
  Activity: Dose-dependent-effect
[27]
  remaining at 0.5 h, 2 µM: 95%
CCRF-CEM [28]
  Activity: Active
CCRF-CEM [29]
  Activity: 90.8%
CCRF-CEM [30]
  Activity: Active; Slight Increased Activity Observed
CCRF-CEM [31]
  inhibition (INH): 18.5%
CCRF-CEM [32]
  Activity: Active
[33]
  fraction unbound at 4 h, 10 µM: 0.425
